The values that follow come from ChEMBL document CHEMBL1134455, “Synthesis and evaluation of 4-fluoro-8-substituted-2,3,4,5-tetrahydro-1H-2-benzazapines as selective inhibitors of phenylethanolamine N-methyltransferase versus the alpha(2)-adrenoceptor” (J Med Chem, 2001).

SMILES strings stand for the structures. pKi: −log10 of the molar value.

Experiment [1] in a line: Selectivity ratio (alpha2/PNMT).
Experiment [2] deals with T1, Adrenergic receptor alpha-2 (Rattus norvegicus, UniProt P22086+P19328+P22909).
T1 sequence (P22086 whole entry): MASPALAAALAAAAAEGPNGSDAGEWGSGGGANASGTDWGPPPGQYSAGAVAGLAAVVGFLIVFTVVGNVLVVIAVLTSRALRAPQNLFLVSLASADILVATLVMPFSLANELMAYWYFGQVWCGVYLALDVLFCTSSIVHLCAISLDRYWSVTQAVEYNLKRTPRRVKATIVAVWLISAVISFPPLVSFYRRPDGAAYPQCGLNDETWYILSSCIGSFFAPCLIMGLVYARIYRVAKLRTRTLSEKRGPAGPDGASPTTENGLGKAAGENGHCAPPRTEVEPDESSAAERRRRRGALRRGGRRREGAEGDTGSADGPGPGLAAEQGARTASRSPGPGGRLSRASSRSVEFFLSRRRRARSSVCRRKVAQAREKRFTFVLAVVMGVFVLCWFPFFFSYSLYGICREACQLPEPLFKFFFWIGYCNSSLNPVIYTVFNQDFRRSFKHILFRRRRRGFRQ
T1 sequence (P19328 whole entry): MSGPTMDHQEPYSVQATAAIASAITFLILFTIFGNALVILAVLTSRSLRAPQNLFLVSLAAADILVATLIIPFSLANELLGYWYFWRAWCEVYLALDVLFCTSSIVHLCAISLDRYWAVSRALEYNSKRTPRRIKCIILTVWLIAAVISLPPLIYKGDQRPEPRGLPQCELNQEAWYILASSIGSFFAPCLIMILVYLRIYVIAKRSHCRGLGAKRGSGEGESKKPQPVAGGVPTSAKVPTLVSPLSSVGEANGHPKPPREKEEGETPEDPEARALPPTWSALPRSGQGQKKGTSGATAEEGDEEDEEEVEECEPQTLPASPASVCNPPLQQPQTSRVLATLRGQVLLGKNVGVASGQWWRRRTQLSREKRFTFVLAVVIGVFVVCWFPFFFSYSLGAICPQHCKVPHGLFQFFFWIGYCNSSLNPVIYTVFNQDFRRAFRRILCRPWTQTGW
T1 sequence (P22909 whole entry): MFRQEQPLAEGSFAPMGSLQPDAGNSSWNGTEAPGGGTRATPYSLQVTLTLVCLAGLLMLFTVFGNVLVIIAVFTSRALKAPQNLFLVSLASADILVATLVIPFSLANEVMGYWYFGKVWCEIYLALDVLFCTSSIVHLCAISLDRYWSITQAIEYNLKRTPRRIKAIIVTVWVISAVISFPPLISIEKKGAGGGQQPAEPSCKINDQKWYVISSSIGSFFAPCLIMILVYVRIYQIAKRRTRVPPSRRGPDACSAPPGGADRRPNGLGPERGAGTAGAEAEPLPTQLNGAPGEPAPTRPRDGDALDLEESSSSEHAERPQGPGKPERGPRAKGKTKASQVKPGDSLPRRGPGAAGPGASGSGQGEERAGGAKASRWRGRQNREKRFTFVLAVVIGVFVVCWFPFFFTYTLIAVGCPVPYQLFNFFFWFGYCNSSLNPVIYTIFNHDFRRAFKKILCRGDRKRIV
In words: Binding affinity to alpha-2 adrenergic receptor by displacement of [3H]clonidine. The format is protein assay. The essentials:
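Male Sprague Dawley rat cortex homogenized, washed thrice by centrifugation in 50 mM Tris/HCl pH 7.7. Incubated with [3H]clonidine (final 2.0 nM) and varied inhibitor concentrations, 25 °C 30 min; GF/B filtration, scintillation counting. Nonspecific binding with 2 uM phentolamine. IC50 by log-probit analysis, converted to Ki via Cheng–Prusoff (Hill coefficients near one).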
On the technique in general: In a radioligand displacement assay an active substance lowers the binding of a labelled ligand.

The target of experiment [3] is T2, Phenylethanolamine N-methyltransferase (Bos taurus, UniProt P10938).
T2 sequence (P10938 whole entry): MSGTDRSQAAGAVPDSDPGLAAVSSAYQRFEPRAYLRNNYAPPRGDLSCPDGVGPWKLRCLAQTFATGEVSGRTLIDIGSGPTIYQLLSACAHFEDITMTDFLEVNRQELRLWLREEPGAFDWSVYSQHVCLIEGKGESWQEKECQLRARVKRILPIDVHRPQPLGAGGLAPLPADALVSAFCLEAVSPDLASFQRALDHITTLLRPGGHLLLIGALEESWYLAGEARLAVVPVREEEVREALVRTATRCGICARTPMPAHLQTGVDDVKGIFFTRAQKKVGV
Briefly: Ability to inhibit phenylethanolamine N-methyl-transferase (PNMT).

Take `N#Cc1ccc2c(c1)CNC(CF)C2` (stereo not given): in experiment [1], the Selectivity is 420. Same read-out and setting: the result for `Clc1ccc2c(c1Cl)CNCC2` reads 0.095; that for `NS(=O)(=O)c1ccc2c(c1)CNC(CO)C2` (stereo not given), 4100. The Ki is a dissociation constant, usually derived from enzyme kinetics or from competition with a known ligand. Low readings indicate higher affinity, high ones lower affinity. By pKi is commonly meant the negative decadic logarithm of the Ki, by convention in mol/L. Read a low pKi as a large Ki. `O=[N+]([O-])c1ccc2c(c1)CNCC(F)C2` (stereo not given): in experiment [2], the inhibition constant (Ki) amounted to 510000 nM. Besides, the Selectivity in experiment [1] was 940. Further, in experiment [3], the pKi is 6.27.

For the molecule `O=[N+]([O-])c1ccc2c(c1)CNCC2CF` (stereo not given), the inhibitory constant (Ki) in experiment [2] was 35000 nM. The Selectivity in experiment [1] amounted to 17. Moreover, the pKi in experiment [3] is 5.68. Turning to `FC1CNCc2cc(Br)ccc2C1` (stereo not given), the inhibitory constant (Ki) in experiment [2] turned out to be 49000 nM. The Selectivity in experiment [1] amounted to 130. In experiment [3], this molecule showed a pKi of 6.41. Consider `O=[N+]([O-])c1ccc2c(c1)CNCC(O)C2` (stereo not given), for which, in experiment [2], the inhibition constant (Ki) is 680000 nM. Besides, the Selectivity in experiment [1] was 130. Moreover, in experiment [3], the pKi is 5.28. With `COc1ccc2c3c([nH]c2c1)C=NCC3`, the Selectivity in experiment [1] turned out to be 4.4. The same measure, in the same setting: next, `FCC1Cc2ccc(Br)cc2CN1` (stereo not given): 10. Still for that read-out and setting: the result for `NS(=O)(=O)c1ccc2c(c1)CNC(CF)C2` (stereo not given) reads 1000.

With `N#Cc1ccc2c(c1)CNCC(F)C2` (stereo not given), in experiment [2], the Ki was found to be 100000 nM. For the same molecule, the Selectivity in experiment [1] was 77. The same molecule showed a pKi in experiment [3] of 5.89. As to `O=[N+]([O-])c1ccc2c(c1)CNC(CF)C2` (stereo not given), the Selectivity in experiment [1] was found to be 140. In turn, `FC1CNCc2ccccc2C1` (stereo not given) registered a Ki in experiment [2] of 93000 nM. Moreover, the Selectivity in experiment [1] amounted to 47. The molecule further gave a negative-log Ki (pKi) in experiment [3] of 5.70.
